Screens as filed in PubChem.
In the library only some 2.7% were active in any assay of this set; here they are far more common.
FGF22 binding – FGF22 (human) thermal shift binding; recombinant FGF22 thermal shift, SYPRO orange fluorescence; percent of sucrose octasulfate shift, DMSO zero; activity (Tm shift, normalised), % at 9.99 µM; 340,000 tested, 1.5% active; AID 651658;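 active = mean Tm shift, scaled 0 neutral to 100 positive control, at about 1.3% or above, every replicate too, limit read from the data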
Target sequence (Q9HCT0 whole entry, looked up): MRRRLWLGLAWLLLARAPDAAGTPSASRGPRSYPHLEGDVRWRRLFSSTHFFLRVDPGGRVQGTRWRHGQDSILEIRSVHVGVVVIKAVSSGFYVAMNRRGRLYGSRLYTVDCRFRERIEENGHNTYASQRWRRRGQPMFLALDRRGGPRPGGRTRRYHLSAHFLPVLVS
S100A4 inh HTS – blocks human S100A4 binding to myosin IIA peptide; P26447; S100A4/TAMRA-MyoIIA peptide fluorescence polarization; 360,000 tested, 0.14% active; inhibition, % at 10.7 µM;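 active = mean inhibition of at least 70% across replicates, with every replicate also reaching that level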
Target sequence (P26447 whole entry, looked up): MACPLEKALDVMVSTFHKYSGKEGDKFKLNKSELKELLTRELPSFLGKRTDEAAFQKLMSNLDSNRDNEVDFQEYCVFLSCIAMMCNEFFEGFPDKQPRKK
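Material: S100A4 monomer protein | Medium: HEPES pH 7.2 with CaCl2, KCl, NaCl, DTT, Triton | Reagent: Labelled myosin peptide probe, 5 nM | Doses: One dose per compound | Times: 5 min incubation before reading | Benchmarks: Neutral control DMSO, positive control TFP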
E-sel inducer – induces E-selectin expression in human endothelial cells; P16581; HUVEC E-selectin immunofluorescence imaging; normalized: neutral wells 0, TNF-alpha wells 100; activation, % at 7.58 µM; 260,000 tested, 0.37% active; AID 686992;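 active = mean E-selectin-positive cell signal at least 10% of the positive control, reached in at least 60% of replicates, without over 20% cell loss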
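Test system: HUVEC; input: 3,000 HUVEC/well; measured by: immunofluorescence imaging; read-out: % PE-positive cells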
CFTR F508del cor – CFTR F508del correction in bronchial cells; CFBE cells, YFP halide quenching; stimulated with forskolin plus potentiator P3; % fluorescence drop versus neutral controls; activity (quench increase), % at 7.58 µM; 350,000 tested, 0.36% active; AID 720511;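 active = mean added fluorescence quench of at least 8% versus neutral control, with both replicates also reaching 8%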;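 also: cells transiently co-express mutant CFTR-F508del with the halide-sensitive YFP; corrector assay measuring rescue of mutant channel to the surface after 24 h compound exposure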
HIV Env fusion – HIV envelope-mediated fusion inhibition; HeLa-JRFL Env/CEM21 cell fusion, luciferase; inhibition, % at 12.3 µM; 360,000 tested, 1.1% active; AID 651610;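 active = mean replicate inhibition score of at least 50 and every replicate individually at or above 50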;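 also: 0% = plate neutral controls and 100% = maraviroc near 300 nM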
An asterisk follows results filed as active; / = no result shown; [ ] = remark or other dose.

SMILES | FGF22 binding | S100A4 inh HTS | E-sel inducer | CFTR F508del cor | HIV Env fusion
Cc1cc(OCC(=O)Nc2ccc(CN3CCCCC3)cc2)ccc1Cl | 0 | -5 | / | 1 | 1
C[C@@H]1CN([C@@H](C)CO)C(=O)c2cc(NS(=O)(=O)c3cn(C)cn3)ccc2O[C@H]1CN(C)S(=O)(=O)c1ccc(Cl)cc1 | 0 | 2 | 0 | -3 | -6[16.7 µM]
CN(C)C(=O)[C@H]1[C@H](CO)[C@H]2Cn3c(ccc(-c4ccncc4)c3=O)[C@H]2N1Cc1ccccc1 | 0 | -11 | 0 | / | /
C[C@H]1CN([C@@H](C)CO)S(=O)(=O)c2ccc(C#CC(C)(C)O)cc2O[C@@H]1CN(C)C(=O)C1CCCCC1 | 0 | 39 | 0 | -3 | -60[16.7 µM]
CC(C)N(Cc1cn(C)nc1-c1cccc(Cl)c1)Cc1nccn1C | 43* | -5 | -1 | -2 | 0
COc1ccc(C(=O)C2CCCN(C(=O)Cc3c(C)noc3C)C2)cc1OC (stereo not given) | 43* | 4 | 0 | 0 | 2
COC(=O)C[C@H]1C[C@H]2c3cc(NC(=O)Nc4ccc(C(F)(F)F)cc4)ccc3O[C@H]2[C@H](CO)O1 | 0 | 11 | 1 | 2 | 16[16.7 µM]
O=C(Nc1ccc(F)cc1)Nc1ccc2c(c1)[C@@H]1C[C@H](CC(=O)N3CCCCC3)O[C@H](CO)[C@@H]1O2 | -1 | / | 0 | -2 | 90*[16.7 µM]
C[C@@H]1CCCCO[C@@H](CN(C)Cc2ccncc2)[C@H](C)CN([C@@H](C)CO)C(=O)c2cc(NC(=O)C3CCCCC3)ccc2O1 | 0 | -9 | 0 | 0 | 15[16.7 µM]
COC(=O)n1c(=O)oc2ccc(S(=O)(=O)N3CCCCC3)cc21 | 0 | 6 | -1 | -1 | -6
Cc1noc(C)c1S(=O)(=O)N(C)C[C@H]1Oc2ccc(NC(=O)Nc3ccc(F)cc3)cc2CC(=O)N([C@@H](C)CO)C[C@H]1C | 0 | -4 | -3 | 3 | 46[16.7 µM]
COc1cc(NC(=S)N2CCN(C(=O)C3CCCO3)CC2)c(OC)cc1Cl (stereo not given) | 44* | 1 | / | -1 | 2
C[C@@H]1CN([C@H](C)CO)C(=O)c2ccccc2-c2ccccc2CO[C@H]1CN(C)S(=O)(=O)c1ccc(C#N)cc1 | 0 | 7 | 0 | 2 | /
CCOC(=O)C1CCCN(CCC(=O)Nc2cc(C)cc(C)c2)C1 (stereo not given) | 44* | -3 | 7 | 1 | 31
COc1ccc2c3c(n(C)c2c1)[C@@H](CO)N(Cc1ccccc1F)CC31CN(C(=O)C2CC2)C1 | 0 | 0 | 0 | -4 | /
CNC[C@H]1OCCCC[C@@H](C)Oc2ccc(NS(=O)(=O)c3cn(C)cn3)cc2C(=O)N([C@H](C)CO)C[C@H]1C | 0 | / | 0 | 0 | 8[16.7 µM]
CCCC#Cc1ccc2c(c1)O[C@@H](CN(C)C(=O)c1ccncc1)[C@H](C)CN([C@@H](C)CO)S2(=O)=O | 0 | 3 | 118* | 1 | 8[16.7 µM]
CN(C)C(=O)CCCc1nc(-c2ccc(Cl)cc2)no1 | / | / | / | / | 55*
CCC12CN3CC(CC)(CN(C1)C3c1ccc([N+](=O)[O-])o1)C2=O (stereo not given) | 43* | 1 | / | 0 | 16
CCCN1[C@H](C(=O)N[C@@H](C)c2ccccc2)[C@@H](CO)[C@@H]2Cn3c(ccc(-c4cccc(F)c4)c3=O)[C@@H]21 | 0 | 1 | 0 | / | 64*[16.7 µM]
COC(=O)CN1C(c2ccccc2)=Nc2ccc(Cl)cc2C1c1ccccc1 (stereo not given) | / | / | / | / | 105*
C[C@H](CO)N1C[C@H](C)[C@@H](CN(C)Cc2ccncc2)Oc2cc(C3=CCCCC3)ccc2S1(=O)=O | 0 | -2 | 0 | -5 | 64*[16.7 µM]
Cc1ccc(NS(=O)(=O)c2cc(C(=O)NCCSC3CCCCC3)ccc2C)cc1 | / | / | / | / | 55*
O=C(COc1ccc(Cl)cc1Cl)N1CCCN(C(=O)COc2ccc(Cl)cc2Cl)CC1 | / | / | / | / | 83*
C[C@@H]1CN([C@H](C)CO)S(=O)(=O)c2ccc(-c3ccccc3)cc2O[C@@H]1CN(C)Cc1cccc(F)c1 | 0 | 2 | 0 | -1 | 44[16.7 µM]
SMILES | FGF22 binding | S100A4 inh HTS | E-sel inducer | CFTR F508del cor | HIV Env fusion
C/C(=N\NC(=O)c1c([N+](=O)[O-])c(C)nn1C)c1ccc(NC(=O)C2CCCC2)cc1 | 0 | 14 | / | 6 | -151
Cc1noc(C)c1S(=O)(=O)Nc1ccc2c(c1)C(=O)N([C@@H](C)CO)C[C@H](C)[C@@H](CN(C)Cc1ccccc1)OCCCC[C@@H](C)O2 | 0 | 3 | 0 | 0 | -52[16.7 µM]
c1ccc2nc(SCc3cn4ccccc4n3)cnc2c1 | 43* | 4 | / | 2 | 4
CNS(=O)(=O)c1cc(C(=O)O)ccc1OC | 43* | 1 | / | -2 | -53
O=C(CN1C(=O)c2ccccc2C1=O)Nc1cc([N+](=O)[O-])ccc1O | 44* | -3 | 1 | -2 | 7
O=S(=O)(Nc1cccc(S(=O)(=O)N2CCCCC2)c1)c1ccccc1F | 44* | 1 | 1 | 6 | 34
COc1ccc(NC(=O)N2C[C@H](O)COC[C@H]3O[C@H](CC(=O)NCc4ccccc4OC)CC[C@@H]32)cc1 | 0 | 0 | 0 | -1 | /
O=C(N/N=C/c1c[nH]c2ccc(Br)cc12)c1ccncc1 | / | / | 2 | / | 19
C[C@@H]1CN([C@@H](C)CO)C(=O)c2cc(NC(=O)NC3CCCCC3)ccc2O[C@@H](C)CCCCO[C@@H]1CN(C)CC1CCCCC1 | 0 | / | 0 | 4 | -3[16.7 µM]
CCOC(=O)c1cnc2c(cnn2C)c1Cl | 43* | -2 | / | 1 | 3
Cc1cccc(NC(=O)c2ccc(Cl)c(S(=O)(=O)N3CCc4ccccc43)c2)n1 | 0 | -2 | / | 1 | 11
C[C@@H]1CN([C@H](C)CO)C(=O)c2cc(NC(=O)CCCCCC(=O)Nc3ccccc3N)ccc2O[C@H]1CN(C)C(=O)Nc1ccc2c(c1)OCO2 | 0 | 8 | 28* | 1 | /
C=CCN=C1NC(c2ccc(Cl)cc2)C(C(=O)OC)=C(C)N1Cc1cccc(C(F)(F)F)c1 (stereo not given) | 0 | -2 | 0 | 4 | 60*
Cc1noc(C)c1NC(=O)Nc1ccc2c(c1)C(=O)N([C@@H](C)CO)C[C@@H](C)[C@@H](CN(C)S(=O)(=O)c1cn(C)cn1)OCCCC[C@@H](C)O2 | 0 | -5 | 1 | 1 | 14[16.7 µM]
